Data as given in ChEMBL document CHEMBL2046406 (J Med Chem, 2012).
The source made the active and inactive calls. No cut-off for these calls is given here.

Columns and labels:
[1] = molecular target: T1, Kappa-type opioid receptor (Homo sapiens, UniProt P41145); test: biochemical; format: cell-based, CHO
Mu-type opioid receptor [2] = molecular target: T2, Mu-type opioid receptor (Homo sapiens, UniProt P35372); test: Agonist activity at human mu opioid receptor expressed in CHO cells assessed as stimulation of […]GTPgammaS binding after 60 mins by scintillation counting; format: functional, cell-based
[3] = molecular target: T3, Delta-type opioid receptor (Homo sapiens, UniProt P41143); test: Displacement of [3H]-naltrindole from human delta opioid receptor expressed in CHO cells at 10 uM after 3 hrs by scintillation counting; format: cell-based
Mu-type opioid receptor [4] = molecular target: T2, Mu-type opioid receptor; test: biochemical; format: cell-based, CHO
Mu-type opioid receptor [5] = molecular target: T2, Mu-type opioid receptor; test: Antagonist activity at human mu opioid receptor expressed in CHO cells assessed as inhibition of DAMGO-induced […]GTPgammaS binding after 60 mins by scintillation counting; format: functional, cell-based
[6] = Displacement of [3H]-naltrindole from human delta opioid receptor expressed in CHO cells after 3 hrs by scintillation counting
Homo sapiens [7] = species on record: Homo sapiens; test: Selectivity index, ratio of inhibition of human kappa opioid receptor to inhibition of human mu opioid receptor
Homo sapiens [8] = species on record: Homo sapiens; test: Selectivity index, ratio of inhibition of human delta opioid receptor to inhibition of human mu opioid receptor
Homo sapiens [9] = species on record: Homo sapiens; test: Selectivity index, ratio of inhibition of human mu opioid receptor to inhibition of human kappa opioid receptor
Homo sapiens [10] = species on record: Homo sapiens; test: Selectivity index, ratio of inhibition of human delta opioid receptor to inhibition of human kappa opioid receptor
[11] = molecular target: T1, Kappa-type opioid receptor; test: Antagonist activity at human kappa opioid receptor expressed in CHO cells assessed as inhibition of U50488-induced […]GTPgammaS binding after 60 mins by scintillation counting; format: functional, cell-based
Outline: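 κ antagonism: hKOR-CHO membranes incubated with compound plus 100 nM U50,488.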

[12] = molecular target: T1, Kappa-type opioid receptor; test: Agonist activity at human kappa opioid receptor expressed in CHO cells assessed as stimulation of […]GTPgammaS binding after 60 mins by scintillation counting; format: functional, cell-based
[13] = molecular target: T1, Kappa-type opioid receptor; test: Agonist activity at human kappa opioid receptor expressed in CHO cells assessed as stimulation of […]GTPgammaS binding after 60 mins by scintillation counting relative to control; format: functional, cell-based
Outline: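 Membranes from CHO cells stably expressing human KOR (15 μg protein per tube) or MOR (7.5 μg protein per tube). Nonspecific binding with 10 μM GTPγS. Filtration, then scintillation counting. Triplicate, at least three experiments.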

[14] = molecular target: T3, Delta-type opioid receptor; test: Displacement of [3H]-naltrindole from human delta opioid receptor expressed in CHO cells after 3 hrs by scintillation counting; format: cell-based
Outline: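 CHO membranes expressing human KOR or DOR incubated with radioligand and 12 compound concentrations in 1 mL 50 mM Tris-HCl, pH 7.5, at 25 °C. […] Nonspecific binding with 10 μM naloxone. Three experiments in triplicate.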

Mu-type opioid receptor [15] = molecular target: T2, Mu-type opioid receptor; test: Antagonist activity at human mu opioid receptor expressed in CHO cells assessed as inhibition of DAMGO-induced […]GTPgammaS binding after 60 mins by scintillation counting relative to control; format: functional, cell-based
Mu-type opioid receptor [16] = molecular target: T2, Mu-type opioid receptor; test: Agonist activity at human mu opioid receptor expressed in CHO cells assessed as stimulation of […]GTPgammaS binding after 60 mins by scintillation counting relative to control; format: functional, cell-based
[17] = molecular target: T1, Kappa-type opioid receptor; test: Displacement of [3H]-U69,593 from human kappa opioid receptor expressed in CHO cells at 10 uM after 60 mins by scintillation counting; format: cell-based

T1 sequence (P41145 whole entry): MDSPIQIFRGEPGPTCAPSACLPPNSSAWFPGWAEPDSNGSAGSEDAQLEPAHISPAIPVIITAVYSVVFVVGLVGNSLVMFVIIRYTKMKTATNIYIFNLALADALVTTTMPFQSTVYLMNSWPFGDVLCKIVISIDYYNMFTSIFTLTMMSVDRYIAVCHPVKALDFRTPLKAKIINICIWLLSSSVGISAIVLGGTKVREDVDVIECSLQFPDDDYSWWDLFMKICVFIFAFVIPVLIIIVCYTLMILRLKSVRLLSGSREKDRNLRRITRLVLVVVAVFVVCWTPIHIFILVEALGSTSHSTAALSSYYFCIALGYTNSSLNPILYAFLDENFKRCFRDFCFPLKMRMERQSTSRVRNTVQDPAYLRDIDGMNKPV
T2 sequence (P35372 whole entry): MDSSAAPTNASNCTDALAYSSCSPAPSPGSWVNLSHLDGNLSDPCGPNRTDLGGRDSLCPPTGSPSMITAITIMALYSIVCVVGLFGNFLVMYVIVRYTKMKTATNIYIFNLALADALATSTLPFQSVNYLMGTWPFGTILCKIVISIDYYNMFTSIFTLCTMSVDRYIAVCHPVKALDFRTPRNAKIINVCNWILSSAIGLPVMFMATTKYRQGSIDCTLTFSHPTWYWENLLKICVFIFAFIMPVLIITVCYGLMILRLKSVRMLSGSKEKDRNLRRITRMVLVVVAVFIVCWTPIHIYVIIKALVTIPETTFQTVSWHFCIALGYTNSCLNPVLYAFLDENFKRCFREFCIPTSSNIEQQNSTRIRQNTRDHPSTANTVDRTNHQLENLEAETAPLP
T3 sequence (P41143 whole entry): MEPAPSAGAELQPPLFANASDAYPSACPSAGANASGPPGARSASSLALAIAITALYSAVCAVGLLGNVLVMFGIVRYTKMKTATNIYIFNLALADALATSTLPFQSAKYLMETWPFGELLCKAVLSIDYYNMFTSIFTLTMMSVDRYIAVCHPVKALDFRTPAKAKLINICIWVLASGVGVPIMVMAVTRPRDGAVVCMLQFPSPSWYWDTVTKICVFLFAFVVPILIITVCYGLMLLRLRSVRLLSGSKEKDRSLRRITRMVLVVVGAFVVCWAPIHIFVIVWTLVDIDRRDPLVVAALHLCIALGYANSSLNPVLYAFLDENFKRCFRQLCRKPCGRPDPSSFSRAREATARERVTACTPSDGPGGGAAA

| SMILES | Ki [1] [µM] | inhibition [3] [%] | Ki (Mu-type opioid receptor [4]) [µM] | Selectivity ratio (Homo sapiens [9]) | Selectivity ratio (Homo sapiens [10]) | other results |
| --- | --- | --- | --- | --- | --- | --- |
| CN1CC[C@]23c4c5ccc(NCc6cccc(O)c6)c4O[C@H]2[C@@H](O)C=C[C@H]3[C@H]1C5 | 0.91 | 31 | 0.007 |  |  | EC50 (Mu-type opioid receptor [2]): 0.55 µM; IC50 (Mu-type opioid receptor [5]; cho): Not Active |
| CN1CC[C@]23CCCC[C@H]2[C@H]1Cc1ccc(N)cc13 | 0.11 |  | 0.0079 |  |  | Ki [6]: 1.5 µM; Selectivity ratio (Homo sapiens [7]): 190; Selectivity ratio (Homo sapiens [8]): 14 |
| Nc1ccc2c(c1)[C@@]13CCCC[C@H]1[C@@H](C2)N(CC1CCC1)CC3 |  |  |  | 2 | 100 |  |
| Oc1cccc(CNc2ccc3c(c2)C[C@@H]2[C@@H]4CCCC[C@]34CCN2CC2CC2)c1 | 0.00099 | 46 | 0.15 | 150 | > 10000 | Activity [11]: inactive; EC50 [12]: 0.027 µM; Emax [13]: 160% |
| Nc1ccc2c(c1)[C@@]13CCCC[C@H]1[C@@H](C2)N(CC1CC1)CC3 |  |  |  | 7 | 830 |  |
| Oc1ccccc1CNc1ccc2c(c1)[C@@]13CCCC[C@H]1[C@@H](C2)N(CC1CC1)CC3 | 0.00026 |  | 0.0019 | 10 | 150 | Activity [11]: inactive; Ki [14]: 0.03 µM; EC50 (Mu-type opioid receptor [2]): 0.0088 µM; Imax (Mu-type opioid receptor [15]): 47%; EC50 [12]: 0.0023 µM; Emax [13]: 110%; Emax (Mu-type opioid receptor [16]): 44%; IC50 (Mu-type opioid receptor [5]; read-out: IC50): 0.16 µM |
| COc1ccc(CNc2ccc3c4c2O[C@H]2[C@@H](O)C=C[C@H]5[C@@H](C3)N(C)CC[C@@]452)cc1 |  | 12 | 0.06 |  |  | Selectivity ratio (Homo sapiens [7]): > 160; inhibition [17]: 54%; Selectivity ratio (Homo sapiens [8]): > 160 |
